Bioassay records from PubChem BioAssay.
Thrombin inh – inhibitors of human thrombin | alpha-thrombin, Boc-VPR-AMC fluorogenic substrate cleavage | 220,000 compounds, 0.26% hits | P00734 | inhibition, % at 5 µM;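 active = inhibition at or above 40%; inactive = inhibition below 40%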;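 also: 0% = enzyme with no compound and 100% = wells without enzyme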
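System: Human alpha-thrombin protein | Medium: pH 7.5 Tris (50 mM) with NaCl 150 mM, Tween 20 0.05% | Times: Enzyme reaction carried out at room temperature | Detection: AMC fluorescence, 355/460 nm | Evaluation: Percent inhibition scaled between no-compound controls and no-enzyme blanks | Benchmarks: Enzyme without compound as high, wells lacking enzyme as low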
S1P3 antag – blocks the human S1P3 receptor. CHO S1P3 NFAT-BLA reporter, FRET fluorescence, antagonist mode. 170,000 compounds, 0.27% hits. inhibition, % at 4.98 µM. Q99500;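 active = inhibition above the plate cutoff, the mean inhibition of test wells on that plate plus 3 SD, cut at about 28% in these data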;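 also: cells challenged with S1P at its EC80 of 0.8 µM; blue over green emission ratio from cleaved BLA substrate after 4 h stimulation; 0% = S1P-stimulated wells and 100% = unstimulated DMSO-only wells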
hK5 inh – inhibitors of human kallikrein 5. Q9Y337. recombinant hK5, fluorogenic AMC substrate cleavage. inhibition, % at 5 µM. 210,000 compounds, 0.59% hits. AID 873;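 active = inhibition of 40% or more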;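 also: 0% = enzyme controls without compound and 100% = no-enzyme blanks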
FXIa inh 1536 – inhibitors of human coagulation factor XIa | P03951 | purified FXIa, Boc-Glu-Ala-Arg-AMC fluorogenic substrate | inhibition, % at 5 µM | 220,000 compounds, 0.14% hits | AID 798;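 active = inhibition of at least 40%; inactive = inhibition below 40%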;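 also: fluorescence of freed AMC excited at 355 nm; 0% = enzyme without compound and 100% = no enzyme blank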
FXIIa inh 1536 – factor XIIa (human) inhibition | AID 800 | 220,000 compounds, 0.3% hits | inhibition, % at 5 µM | purified FXIIa, Boc-QGR-AMC fluorogenic substrate, 2 h | P00748; in the data active = inhibition above about 40%;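 also: 0% = enzyme with no compound and 100% = blank without enzyme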
Target sequence (P00748 20-372 limits assumed): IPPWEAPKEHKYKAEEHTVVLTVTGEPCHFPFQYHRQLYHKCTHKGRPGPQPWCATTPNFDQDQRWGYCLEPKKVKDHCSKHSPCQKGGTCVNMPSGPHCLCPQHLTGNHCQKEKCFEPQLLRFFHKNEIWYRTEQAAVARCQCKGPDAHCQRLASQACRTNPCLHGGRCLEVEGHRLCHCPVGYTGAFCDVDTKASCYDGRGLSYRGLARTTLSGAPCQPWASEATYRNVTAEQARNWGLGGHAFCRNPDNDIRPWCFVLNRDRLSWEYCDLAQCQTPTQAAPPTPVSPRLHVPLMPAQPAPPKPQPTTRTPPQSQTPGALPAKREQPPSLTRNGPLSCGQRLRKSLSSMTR
Target sequence (P00748 373-615 limits assumed): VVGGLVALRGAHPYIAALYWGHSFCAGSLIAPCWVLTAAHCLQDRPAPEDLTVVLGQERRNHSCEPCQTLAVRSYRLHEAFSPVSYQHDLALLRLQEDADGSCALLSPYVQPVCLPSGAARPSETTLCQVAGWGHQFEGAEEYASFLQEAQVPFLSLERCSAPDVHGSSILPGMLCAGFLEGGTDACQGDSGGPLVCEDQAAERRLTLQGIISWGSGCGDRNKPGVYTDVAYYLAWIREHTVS
Redox H2O2 prof – compounds producing H2O2 with reducing agent – biochemical, NIH compound library profiling, artefact control for MLSCN library redox annotation, primary screen; DTT-dependent redox cycling H2O2, phenol red/HRP absorbance; 100% = 100 µM peroxide control, 0% = buffer; activation, % at 10 µM; AID 878; 200,000 compounds, 0.03% hits;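 active = activation of at least 50% relative to the plate's high and low controls in the primary single-dose screen; inactive = activation below 50%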;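 also: compound incubated with DTT at 0.8 mM final as the reducing agent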
* hit, by the source's call. Hits are enriched below; roughly 1.2% of the tested compounds scored in any of these assays.

What do the screens show for `Cc1sc2ncnc(OCC(=O)N3CCN(C(=O)c4ccco4)CC3)c2c1C`?
Thrombin inh: -9.1; S1P3 antag: -10.5; hK5 inh: -4.4; FXIa inh 1536: -2.5; FXIIa inh 1536: 3.4; Redox H2O2 prof: 0.0

What do the screens show for `O=C1NC(=Nc2ccccc2)S/C1=C/c1cccs1`?
Thrombin inh: 5.6; S1P3 antag: 1.8; hK5 inh: 26.4; FXIa inh 1536: 32.7; FXIIa inh 1536: 45.2*; Redox H2O2 prof: -1.5

What do the screens show for `CC(=O)c1c(C)nn(C(=O)c2cccs2)c1C`?
Thrombin inh: 9.6; S1P3 antag: 8.4; hK5 inh: 55.6*; FXIa inh 1536: 7.7; FXIIa inh 1536: 15.1; Redox H2O2 prof: -0.8

What do the screens show for `Nc1ccccc1SC1CC(=O)N(c2ccccc2Cl)C1=O` (stereo not drawn)?
Thrombin inh: -3.5; S1P3 antag: -9.8; hK5 inh: 0.8; FXIa inh 1536: 0.8; FXIIa inh 1536: 3.7

What do the screens show for `Cc1cc(C(=O)COC(=O)c2ccc[nH]c2=O)c(C)n1CCc1ccc(F)cc1`?
S1P3 antag: -14.2; hK5 inh: 43.5*; FXIa inh 1536: 23.8; FXIIa inh 1536: 29.1; Redox H2O2 prof: 0.1

What do the screens show for `Cc1cc2c(C)nc(N/N=C/c3ccc([N+](=O)[O-])cc3)nc2o1`?
Thrombin inh: 12.0; S1P3 antag: 0.1; hK5 inh: 49.5*; FXIa inh 1536: 12.7; FXIIa inh 1536: 8.7; Redox H2O2 prof: 0.6

How did COc1ccc(C2CC(c3cccs3)=NN2C(=S)Nc2ccccc2)cc1OC (stereo not drawn) do in these assays?
Thrombin inh: -4.6; S1P3 antag: 1.5; hK5 inh: -4.3; FXIa inh 1536: 20.7; FXIIa inh 1536: 25.8; Redox H2O2 prof: 0.6

Results for COC(=O)c1c(C)oc(C)c(C(=O)OC)c1=O ?
Thrombin inh: 17.1; S1P3 antag: -35.6; hK5 inh: 73.8*; FXIa inh 1536: 11.1; FXIIa inh 1536: 20.9; Redox H2O2 prof: 1.8

Results for O=C(O)c1ccc(/C=N/NC(=O)c2ccc(F)cc2)cc1 ?
Thrombin inh: 67.8*; S1P3 antag: 6.5; hK5 inh: -4.2; FXIa inh 1536: -5.9; FXIIa inh 1536: -0.9

How did O=C(N/N=C/c1ccc(OCc2cnc(Cl)s2)cc1)c1ccncc1 do in these assays?
Thrombin inh: 49.5*; S1P3 antag: -22.2; hK5 inh: 26.1; FXIa inh 1536: 28.3; FXIIa inh 1536: 66.2*; Redox H2O2 prof: -1.5

Results for CCc1c(C)nc2ncnn2c1N1CCC(C(=O)Nc2ccccc2)CC1 ?
Thrombin inh: -5.9; S1P3 antag: 4.7; hK5 inh: -1.6; FXIa inh 1536: 18.1; FXIIa inh 1536: 53.2*; Redox H2O2 prof: 1.4

Results for CC(=O)N/C(=C/c1ccc([N+](=O)[O-])cc1)C(=O)O ?
Thrombin inh: 0.7; S1P3 antag: -2.5; FXIa inh 1536: 4.2; FXIIa inh 1536: 10.9; Redox H2O2 prof: -1.8

What do the screens show for `CN(C)c1ccc(/C=C/c2ccc3ccccc3[n+]2C)cc1`?
Thrombin inh: -5.8; S1P3 antag: 15.0; hK5 inh: -0.1; FXIa inh 1536: -2.3; FXIIa inh 1536: 7.5; Redox H2O2 prof: 0.1

What do the screens show for `Cc1nn(C(=O)c2cccs2)c(N)c1-c1ccccc1`?
Thrombin inh: -3.8; S1P3 antag: -2.8; hK5 inh: -1.1; FXIa inh 1536: 4.4; FXIIa inh 1536: 13.6; Redox H2O2 prof: -2.3

What do the screens show for `CCN1CCN(C(=O)c2sc3ncnc(N4CCc5ccccc5C4)c3c2C)CC1`?
Thrombin inh: 11.0; S1P3 antag: -10.2; hK5 inh: -5.7; FXIa inh 1536: 0.6; FXIIa inh 1536: 7.9; Redox H2O2 prof: 0.1

Results for CCCn1nnnc1NC(=O)COc1ccc(Cl)c(C)c1 ?
Thrombin inh: -3.5; S1P3 antag: -2.4; hK5 inh: -19.2; FXIa inh 1536: 31.0; FXIIa inh 1536: 14.8; Redox H2O2 prof: -0.1

What do the screens show for `COc1ccc(Cl)cc1N(CC(=O)NC(C)(C)C)S(=O)(=O)c1ccc(C)c([N+](=O)[O-])c1`?
Thrombin inh: 29.1; S1P3 antag: 6.9; hK5 inh: 44.8*; FXIa inh 1536: 12.4; FXIIa inh 1536: 20.4; Redox H2O2 prof: -0.7

How did O=C(NC1CCCCC1)c1ccc(S(=O)(=O)N2CCCCC2)cc1 do in these assays?
Thrombin inh: -2.9; S1P3 antag: 2.7; hK5 inh: 16.7; FXIa inh 1536: 4.1; FXIIa inh 1536: 4.2; Redox H2O2 prof: 0.5

What do the screens show for `Cn1c(CSCCOc2ccccc2)n[nH]c1=S`?
Thrombin inh: -5.0; S1P3 antag: -17.7; hK5 inh: 53.4*; FXIa inh 1536: -9.2; FXIIa inh 1536: 0.4

Results for CCSc1nnc(NS(=O)(=O)c2ccc(OC)cc2)s1 ?
Thrombin inh: -5.5; S1P3 antag: -11.7; hK5 inh: -0.2; FXIa inh 1536: -4.2; Redox H2O2 prof: 0.2

What do the screens show for `O=C1c2ccc(-c3ccc4c(c3)C(=O)N(CCO)C4=O)cc2C(=O)N1CCO`?
Thrombin inh: 9.5; S1P3 antag: 2.3; hK5 inh: 45.5*; FXIa inh 1536: 53.1*; FXIIa inh 1536: 25.0

What do the screens show for `Cc1ccc(NC(=O)C(=O)C2C(=O)Nc3ccccc32)cc1` (stereo not drawn)?
Thrombin inh: -1.2; S1P3 antag: -19.6; hK5 inh: 8.3; FXIa inh 1536: -5.6; FXIIa inh 1536: 4.5

Results for CCOC(=O)c1c(NC(=O)CN2C(=O)NC(C)(c3ccccc3)C2=O)sc(C)c1C (stereo not drawn) ?
Thrombin inh: -5.0; S1P3 antag: -8.0; hK5 inh: -17.8; FXIa inh 1536: 4.3; FXIIa inh 1536: 2.3; Redox H2O2 prof: -0.2

What do the screens show for `CSc1nsc2nc(=O)c(/C=C3\C(C)=Nc4ccc(C)cc43)c(N)n12`?
Thrombin inh: 5.5; S1P3 antag: 2.6; hK5 inh: 2.4; FXIa inh 1536: 10.5; FXIIa inh 1536: 42.4*; Redox H2O2 prof: -1.0

What do the screens show for `CCO[C@@H]1OC(C(=O)N2CCN(Cc3ccc4c(c3)OCO4)CC2)=C[C@H](C2CCCCC2)[C@H]1CCCO`?
Thrombin inh: 0.4; S1P3 antag: 1.3; hK5 inh: 0.2; FXIa inh 1536: 1.4; FXIIa inh 1536: 7.9; Redox H2O2 prof: 1.3

What do the screens show for `CCN(C(=O)CSc1ncnc2sc(C)c(C)c12)C1CCS(=O)(=O)C1` (stereo not drawn)?
Thrombin inh: -7.7; S1P3 antag: -8.9; hK5 inh: 1.6; FXIa inh 1536: -6.3; FXIIa inh 1536: -1.5; Redox H2O2 prof: -0.2

How did CCN(CC)C(=O)CN1CCN(c2ncccn2)CC1 do in these assays?
Thrombin inh: 32.6; S1P3 antag: -18.4; hK5 inh: 64.3*; FXIa inh 1536: 4.2; FXIIa inh 1536: 10.4; Redox H2O2 prof: 1.9
